ChEMBL document CHEMBL1131218, “Antineoplastic agents. 379. Synthesis of phenstatin phosphate” (J Med Chem, 1998)
In brackets after ≈: the same amount, converted by molar mass.

How the values were obtained:
[1] = test system: Panel NCI-60 (60 carcinoma cell lines); assay: The compound was tested for the concentration for 50% growth inhibition of NCI 60 cell line human tumor screen expressed in 10e-8 M; type: functional
Procedure, shortened: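 NCI 60-cell-line screen, run in triplicate. Compounds tested in three concentration ranges (top 10⁻⁵, 10⁻⁶ and 10⁻⁷ M), each with five 10-fold dilutions. The mean panel GI50 across lines is reported with SD.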

[2] = Concentration to inhibit 50% of tubulin polymerization from bovine brain; set-up: species or system Bos taurus
Procedure, shortened: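 Purified, electrophoretically homogeneous bovine brain tubulin at 1.0 mg/mL (10 μM) in 0.8 M monosodium glutamate pH 6.6 with 4% (v/v) DMSO and varying drug concentrations. Preincubated 15 min at 30 °C, chilled on ice, then GTP added (0.4 mM final). Assembly started by a jump from 0 to 30 °C and followed by turbidity. IC50 taken from extent of assembly at 20 min. Active compounds run in at least three independent experiments.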

[3] = organism: Bos taurus; assay: Percentage inhibition of colchicine binding to tubulin by compound was evaluated; set-up: concentration or dose not given beside the values; conditions: concentration not given here
[4] = molecular target: Tubulin (Bos taurus, UniProt Q6B856+Q862L2+Q862F3); assay: The compound was tested for the concentration to inhibit 50% of tubulin polymerization.; type: protein assay
Procedure, shortened: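 Purified bovine brain tubulin at 1.0 mg/mL (10 μM) in 0.8 M monosodium glutamate pH 6.6 with 4% DMSO. Drug was preincubated with tubulin for 15 min at 30 °C, then chilled. GTP was added to 0.4 mM and assembly started by a jump from 0 to 30 °C, followed by spectrophotometer.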

[5] = test system: KM-20L2; assay: The compound was tested for the concentration to inhibit 50% of colon KM20L2 cell lines.; type: functional; conditions: Homo sapiens
[6] = test system: NCI-H460; assay: The compound was tested for the concentration to inhibit 50% lung-NSC NCI-H460 cell lines.; type: functional; conditions: Homo sapiens
[7] = test system: OVCAR; assay: The compound was tested for the concentration to inhibit 50% of ovarian OVCAR cell lines.; type: functional; conditions: Homo sapiens
[8] = test system: P388; assay: The compound was tested for the concentration to inhibit 50% of leukemia P388 cell lines.; type: functional; conditions: Mus musculus
[9] = test system: SF-295; assay: The compound was tested for the concentration to inhibit 50% of CNS SF-295 cell lines.; type: functional; conditions: Homo sapiens
[10] = test system: SK-MEL-5; assay: The compound was tested for the concentration to inhibit 50% of melanoma SK-MEL-5 cell lines.; type: functional; conditions: Homo sapiens
[11] = test system: A498; assay: The compound was tested for the concentration to inhibit 50% of renal A498 cell lines.; type: functional; conditions: Homo sapiens

Compound | GI50 [1] [µM] | IC50 [2] [µM] | inhibition [3] [%] | further results
COc1ccc(C(=O)c2cc(OC)c(OC)c(OC)c2)cc1OC | 5.11 | 15 | 1 | 
COc1ccc(/C=C\c2cc(OC)c(OC)c(OC)c2)cc1O |  |  | 97 | 
COc1ccc(Cc2cc(OC)c(OC)c(OC)c2)cc1O |  | 3.3 | 65 | 
COc1cc(C(=O)c2cc(C)cc(C)c2)cc(OC)c1OC | 3.48 | 11 | 7 | 
COc1ccc(C(=O)c2cc(OC)c(OC)c(OC)c2)cc1OC(C)=O |  |  | 71 | IC50 [4]: 3.5 µM
COc1cc(C(=O)c2cc(Cl)cc(Cl)c2)cc(OC)c1OC | 5.12 | 36 | 1 | 
COc1ccc(/C=C\c2cc(OC)c(OC)c(OC)c2)cc1OP(=O)([O-])[O-].[Na+].[Na+] [FOSBRETABULIN DISODIUM] |  |  | 4 | GI50 [5]: 0.34 µg/mL; GI50 [6]: 0.029 µg/mL; GI50 [7]: 0.023 µg/mL; GI50 [8]: 0.0004 µg/mL; GI50 [9]: 0.036 µg/mL; GI50 [10]: 0.041 µg/mL; IC50 [4]: > 80 µM; GI50 [11]: 0.041 µg/mL
COc1cc(C(=O)c2ccc3c(c2)OCO3)cc(OC)c1OC | 2.7 | 15 | 0 | 
COc1ccc(C(=O)c2cc(OC)c(OC)c(OC)c2)cc1O [PHENSTATIN] | 0.0601 | 1 | 86 | GI50 [5]: 0.04 µg/mL (≈ 0.126 µM); GI50 [6]: 0.0057 µg/mL (≈ 0.0179 µM); GI50 [7]: 0.0023 µg/mL (≈ 0.00723 µM); GI50 [8]: 0.0033 µg/mL (≈ 0.0104 µM); GI50 [9]: 0.052 µg/mL (≈ 0.163 µM); GI50 [10]: 0.0038 µg/mL (≈ 0.0119 µM); GI50 [11]: 0.38 µg/mL (≈ 1.19 µM)
COc1ccc(Cc2cc(OC)c(OC)c(OC)c2)cc1 |  | 4.4 | 56 | 
COc1ccc(/C=C\c2cc(OC)c(OC)c(OC)c2)cc1 |  |  | 97 | IC50 [4]: 1.3 µM
COc1cc(C(=O)c2cc(F)cc(F)c2)cc(OC)c1OC | 4.94 | 39 | 0 | 
COc1cc(OC)cc(C(=O)c2cc(OC)c(OC)c(OC)c2)c1 | 0.543 | 3.6 | 58 | 
COc1ccc(CCc2cc(OC)c(OC)c(OC)c2)cc1O |  | 2.1 | 77 | 
COc1ccc(CCc2cc(OC)c(OC)c(OC)c2)cc1 |  | 3.2 | 54 | 
COc1ccc(C(=O)c2cc(OC)c(OC)c(OC)c2)cc1OP(=O)([O-])O.[Na+] |  |  | 37 | GI50 [5]: 0.27 µg/mL; GI50 [6]: 0.035 µg/mL; GI50 [7]: 0.0025 µg/mL; GI50 [8]: < 0.001 µg/mL; GI50 [9]: 0.012 µg/mL; GI50 [10]: 0.0047 µg/mL; IC50 [4]: 21 µM; GI50 [11]: 0.05 µg/mL
